# Experimental data reported in ChEMBL document CHEMBL4689842, “EUbOPEN Chemogenomics Library wave 1” (2021).
# Assays:
# U2OS [1] = assay: Incucyte cell viability with U2OS; assay type: toxicity, cell-based; settings: human, 10 µM, compound concentration 10 uM; note: filed as whole numbers so only -1 and 0 and 1 occur
# U2OS [2] = assay: Multiplex assay against U2OS; assay type: toxicity, cell-based; settings: human
# Summary of the method: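 Values for tubulin, mitochondrial-mass and membrane-permeability phenotypes are per cents of cells with healthy nuclei. These cells were identified by CellPathfinder machine-learning gating of live cells that had been stained at seeding with Hoechst33342, BioTracker Green Microtubule Cytoskeleton Dye, MitoTracker Red and Annexin V Alexa Fluor 680 and imaged on a CQ1 microscope at 37°C and 5% CO2 after compound addition. The gating first set Hoechst high-intensity objects apart from normal cells, then split normal cells into healthy, pyknosed or fragmented nuclei, and pyknosed cells into mitotic or apoptotic.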
# [3] = 12 h, 1 µM, compound concentration 1 uM, replicate 1
# [4] = 12 h, 1 µM, compound concentration 1 uM, replicate 2
# [5] = 12 h, 10 µM, compound concentration 10 uM, replicate 1
# [6] = 12 h, 10 µM, compound concentration 10 uM, replicate 2
# [7] = 24 h, 1 µM, compound concentration 1 uM, replicate 1
# [8] = 24 h, 1 µM, compound concentration 1 uM, replicate 2
compound,measurement,setting,value
C=CC(=O)Nc1cc(-n2c(=O)ccc3cnc4ccc(-c5ccc(NS(C)(=O)=O)cc5)cc4c32)ccc1C,Growth Rate,"U2OS [1]; 0 h, replicate number 1, timepoint 0 hours",0
same,Growth Rate,"U2OS [1]; 0 h, replicate number 2, timepoint 0 hours",1
same,Growth Rate,"U2OS [1]; 6 h, replicate number 1, timepoint 6 hours",1
same,Growth Rate,"U2OS [1]; 12 h, replicate number 1, timepoint 12 hours",1
same,Growth Rate,"U2OS [1]; 12 h, replicate number 2, timepoint 12 hours",0
same,Growth Rate,"U2OS [1]; 18 h, replicate number 1, timepoint 18 hours",0
same,Growth Rate,"U2OS [1]; 24 h, replicate number 1, timepoint 24 hours",0
same,Population Apoptotic (%),U2OS [2]; [3],35%
same,Population Fragmented Nuclei (%),U2OS [2]; [3],6%
same,Population Healthy Nuclei (%),U2OS [2]; [3],80%
same,Population Hoechst High Intensity Objects (%),U2OS [2]; [3],3%
same,Population Membrane Permeable-Phenotype (%),U2OS [2]; [3],7%
same,Population Mitochondria Different-Phenotype (%),U2OS [2]; [3],4%
same,Population Mitotic Cells (%),U2OS [2]; [3],65%
same,Population Normal (%),U2OS [2]; [3],96%
same,Population Pyknosed Nuclei (%),U2OS [2]; [3],12%
same,Population Tubulin-Different-Phenotype (%),U2OS [2]; [3],6%
same,Total Cell Count,U2OS [2]; [3],164
same,Population Apoptotic (%),U2OS [2]; [4],33%
same,Population Fragmented Nuclei (%),U2OS [2]; [4],10%
same,Population Healthy Nuclei (%),U2OS [2]; [4],77%
same,Population Hoechst High Intensity Objects (%),U2OS [2]; [4],7%
same,Population Membrane Permeable-Phenotype (%),U2OS [2]; [4],0%
same,Population Mitochondria Different-Phenotype (%),U2OS [2]; [4],10%
same,Population Mitotic Cells (%),U2OS [2]; [4],66%
same,Population Normal (%),U2OS [2]; [4],92%
same,Population Tubulin-Different-Phenotype (%),U2OS [2]; [4],10%
same,Total Cell Count,U2OS [2]; [4],53
same,Population Apoptotic (%),U2OS [2]; [5],30%
same,Population Fragmented Nuclei (%),U2OS [2]; [5],19%
same,Population Healthy Nuclei (%),U2OS [2]; [5],66%
same,Population Hoechst High Intensity Objects (%),U2OS [2]; [5],7%
same,Population Membrane Permeable-Phenotype (%),U2OS [2]; [5],10%
same,Population Mitochondria Different-Phenotype (%),U2OS [2]; [5],26%
same,Population Mitotic Cells (%),U2OS [2]; [5],69%
same,Population Normal (%),U2OS [2]; [5],92%
same,Population Pyknosed Nuclei (%),U2OS [2]; [5],14%
same,Population Tubulin-Different-Phenotype (%),U2OS [2]; [5],29%
same,Total Cell Count,U2OS [2]; [5],173
same,Population Apoptotic (%),U2OS [2]; [6],76%
same,Population Fragmented Nuclei (%),U2OS [2]; [6],8%
same,Population Healthy Nuclei (%),U2OS [2]; [6],54%
same,Population Hoechst High Intensity Objects (%),U2OS [2]; [6],9%
same,Population Membrane Permeable-Phenotype (%),U2OS [2]; [6],12%
same,Population Mitochondria Different-Phenotype (%),U2OS [2]; [6],56%
same,Population Mitotic Cells (%),U2OS [2]; [6],23%
same,Population Normal (%),U2OS [2]; [6],90%
same,Population Pyknosed Nuclei (%),U2OS [2]; [6],36%
same,Population Tubulin-Different-Phenotype (%),U2OS [2]; [6],52%
same,Total Cell Count,U2OS [2]; [6],51
same,Population Apoptotic (%),U2OS [2]; [7],28%
same,Population Fragmented Nuclei (%),U2OS [2]; [7],6%
same,Population Healthy Nuclei (%),U2OS [2]; [7],86%
same,Population Hoechst High Intensity Objects (%),U2OS [2]; [7],4%
same,Population Membrane Permeable-Phenotype (%),U2OS [2]; [7],4%
same,Population Mitochondria Different-Phenotype (%),U2OS [2]; [7],8%
same,Population Mitotic Cells (%),U2OS [2]; [7],71%
same,Population Normal (%),U2OS [2]; [7],95%
same,Population Pyknosed Nuclei (%),U2OS [2]; [7],6%
same,Population Tubulin-Different-Phenotype (%),U2OS [2]; [7],12%
same,Total Cell Count,U2OS [2]; [7],216
same,Population Apoptotic (%),U2OS [2]; [8],55%
same,Population Fragmented Nuclei (%),U2OS [2]; [8],11%
same,Population Healthy Nuclei (%),U2OS [2]; [8],76%
same,Population Hoechst High Intensity Objects (%),U2OS [2]; [8],2%
same,Population Membrane Permeable-Phenotype (%),U2OS [2]; [8],3%
same,Population Mitochondria Different-Phenotype (%),U2OS [2]; [8],15%
same,Population Mitotic Cells (%),U2OS [2]; [8],44%
same,Population Normal (%),U2OS [2]; [8],97%
